# Screens from PubChem.
# Rows were chosen to be rich in hits. Some 2.7% of all compounds tested hit in one or more screens of this group.
# TNF death inh – inhibitors of TNF-alpha induced necroptosis in Jurkat FADD-/- cells. Jurkat FADD-/- TNF necroptosis rescue, ATP luminescence, 24 h; 0 = TNF only, 100 = no-TNF cells. activation (protection from cell death), % at 10 µM. 220,000 compounds, 0.068% hits. AID 463075;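 active = activation, meaning protection from cell death, of at least 50% relative to plate controls; inactive = activation below 50%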;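 also: necroptosis triggered by 40 ng/mL TNF-alpha added together with compound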
# p97 inhibitor – blocks human p97 ATPase activity. recombinant p97 ATPase, Kinase-Glo ATP luminescence, 3 h. inhibition, % at 8 µM. 220,000 compounds, 0.42% hits. AID 1481; in the data active = inhibition above about 15%;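 also: 0% = DMSO vehicle and 100% = wells lacking enzyme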
# Target sequence (P55072 whole entry, looked up): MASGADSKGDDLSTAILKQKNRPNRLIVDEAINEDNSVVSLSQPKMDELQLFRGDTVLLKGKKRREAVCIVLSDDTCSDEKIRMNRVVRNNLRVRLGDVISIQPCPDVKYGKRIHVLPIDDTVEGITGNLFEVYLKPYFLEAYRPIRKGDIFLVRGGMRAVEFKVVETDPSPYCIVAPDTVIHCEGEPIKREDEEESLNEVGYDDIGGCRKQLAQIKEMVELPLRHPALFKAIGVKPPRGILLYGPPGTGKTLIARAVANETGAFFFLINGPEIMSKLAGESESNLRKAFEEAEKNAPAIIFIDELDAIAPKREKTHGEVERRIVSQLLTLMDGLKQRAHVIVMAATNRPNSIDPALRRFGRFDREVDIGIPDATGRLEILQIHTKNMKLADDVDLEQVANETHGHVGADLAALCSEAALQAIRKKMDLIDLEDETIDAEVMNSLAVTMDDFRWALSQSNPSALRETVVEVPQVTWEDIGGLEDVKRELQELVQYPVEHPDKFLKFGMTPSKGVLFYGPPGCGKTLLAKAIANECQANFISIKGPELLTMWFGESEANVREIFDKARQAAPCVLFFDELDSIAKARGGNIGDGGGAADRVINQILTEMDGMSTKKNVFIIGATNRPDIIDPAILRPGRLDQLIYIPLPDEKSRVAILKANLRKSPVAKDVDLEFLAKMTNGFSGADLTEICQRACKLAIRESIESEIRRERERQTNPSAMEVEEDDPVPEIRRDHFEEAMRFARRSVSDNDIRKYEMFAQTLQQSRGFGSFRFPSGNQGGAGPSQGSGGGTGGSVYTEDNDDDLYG
# zVAD death inh – blocks zVAD induced death of L929 cells. AID 1377. 220,000 compounds, 0.38% hits. viability rescue, % at 10 µM. L929 zVAD necroptosis rescue, ATP luminescence, 24 h; with zVAD 60 µM;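 active = activation, scaled between plate controls, above about 75%, limit read from the data; inactive = activation under that limit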;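 also: 0% = zVAD with DMSO and 100% = DMSO alone without zVAD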
# M18AAP inhibitor – blocks P. falciparum M18 aspartyl aminopeptidase; inhibition, % at 7.35 µM; AID 1822; recombinant PfM18AAP, H-Glu-NHMec fluorogenic cleavage; 290,000 compounds, 1.2% hits;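 active = inhibition above the campaign mean inhibition over all tested compounds plus 3 SD, cut at about 28% in these data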;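 also: 0% = plate median of test compound wells and 100% = 2 mM ZnCl2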
# Wee1 degr inh – blocks degradation of human Wee1 kinase | P30291 | 220,000 compounds, 1.2% hits | AID 1321 | HeLa Luc-Wee1K328M stability, luciferase luminescence; 100% = proteasome inhibitor MG132 effect | reporter increase, % at 5 µM;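 active = activation above the mean of all tested compounds plus 3 SD, set per screening run, cut at about 8.8% in these data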;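 also: cells exposed to compound for 20 h before luminescence read; 0% = DMSO alone and 100% = MG132 at 30 µM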
# RBBP9 inh – inhibitors of human serine hydrolase RBBP9. O75884. recombinant RBBP9, FP-Rh probe fluorescence polarization. inhibition, % at 7.94 µM. 220,000 compounds, 0.2% hits. AID 1515;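 active = inhibition above the campaign mean of all tested compounds plus 3 SD, cut at about 14% in these data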;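 also: plate controls were DMSO wells with RBBP9 for no effect and wells lacking RBBP9 protein for full effect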
#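 Material: RBBP9 protein. Amount: RBBP9 at 2.5 µM in dispensed solution, before mixing. Schedule: 30 min then 45 min, 25 °C. Medium: Tris buffer pH 8.0, NaCl, Pluronic. Measured by: fluorescence polarization. Measure: percent inhibition from mP, scaled between DMSO and no-protein wells. Replication: one well per compound.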
# * marks the source's active call; other numbers are inactive results; / = not tested or not shown.
SMILES,TNF death inh,p97 inhibitor,zVAD death inh,M18AAP inhibitor,Wee1 degr inh,RBBP9 inh
C/C(CC(=O)NCc1ccco1)=N\NC(=O)Cc1ccccc1,-3,0,0,3,-1,-2
CC(C)=NNc1nc2c(c(=O)[nH]c(=O)n2C)n1CCc1ccccc1,-3,3,0,-1,3,2
CCCCNC(=O)CCCn1c(=S)[nH]c2cc3c(cc2c1=O)OCO3,0,17*,2,4,1,9
COc1cc(CN2CCC(C(=O)N3CCC(C)CC3)CC2)cc(Br)c1O,-5,0,0,31*,-4,1
COCc1ccc(CN2CCc3c([nH]c4ccccc34)C2CC(C)C)o1 (centres undefined),1,-2,0,9,1,-8
N#CC1=C(N)Nc2ncnn2C1c1ccc([N+](=O)[O-])cc1 (centres undefined),0,3,-1,16,0,5
Cn1c(N)c(C(=O)COC(=O)COc2ccc3ccccc3c2)c(=O)n(C)c1=O,0,-1,3,-4,2,-9
O=C(c1ccc(C(F)(F)F)cc1)C1CCCN(C(=O)CN2C(=O)CSC2=O)C1 (centres undefined),2,1,0,2,9.8*,-4
O=C(CSCc1ccc([N+](=O)[O-])cc1)NC1CCCCCC1,63*,-3,2,-1,-1,-5
CCOC(=O)CC1C(=O)NCCN1S(=O)(=O)c1ccc(NC(C)=O)cc1 (centres undefined),/,/,/,28*,/,/
COc1ccc(C)cc1S(=O)(=O)N1CCCC(C(=O)N2CCN(c3ccccc3F)CC2)C1 (centres undefined),/,/,/,-7,/,/
NC(=O)c1ccc[n+](CC(=O)c2cccc([N+](=O)[O-])c2)c1,/,/,/,-3,/,/
COc1ccc(CC(=O)Nc2cccc(SC)c2)cc1OC,-3,0,3,-3,-3,-12
CCCC(C(=O)NC1=NCCS1)c1ccccc1 (centres undefined),0,4,0,3,5,4
O=C(COc1ccccc1C(=O)Nc1ccccc1)c1ccc(Br)cc1,0,1,1,-15,4,3
COc1ccc(Nc2ccc(OC)cc2)cc1,12,15*,2,20,3,6
C[C@H](CCC(=O)O)[C@H]1CC[C@H]2[C@@H]3[C@@H](O)C[C@@H]4C[C@H](O)CC[C@]4(C)[C@H]3CC[C@]12C,0,-5,0,0,9.8*,5
CN(c1nc(-c2ccc(Br)cc2)cs1)C1CCS(=O)(=O)C1 (centres undefined),-1,-1,1,-2,5,-6
Cc1cc(CN(C)Cc2c(C(=O)N3CCCCCCC3)nc3ccc(Cl)cn23)n[nH]1,1,-1,0,8,9.3*,-1
Cc1ccc(C)c(OCc2nnc(NC(=O)c3ccc4c(c3)OCO4)s2)c1,2,2,0,-3,11*,-2
O=C(NCc1nc(-c2ccc(C(F)(F)F)cc2)no1)c1cccs1,3,-1,0,-8,9.6*,-4
CC(C)N(CCO)C(=O)C(c1ccccc1)c1ccccc1,-3,-1,0,-2,11*,-8
Cc1ccccc1CNC(=O)CCC(=O)N1CCOc2ccc(Cl)cc21,/,/,/,-4,/,/
Cc1ccc(NC(=O)C2CCCN2C(=O)NC2CCCCC2)c(C)c1 (centres undefined),-1,1,0,-1,-2,-7
Cc1ccc(OCc2nc(-c3ccccn3)n[nH]2)cc1,-1,0,0,11,9.1*,-6
CCOC(=O)c1oc2cc(OC(C)=O)ccc2c(=O)c1-c1ccc(OC)c(OC)c1,1,-4,0,3,9.3*,-5
CO[C@@]1(NC(=O)Cc2cccs2)C(=O)N2C(C(=O)O)=C(COC(N)=O)CS[C@@H]21,3,5,0,-6,10*,0
Cn1c(=O)c2c(nc(NCCO)n2C)n(C)c1=O,0,5,0,-2,3,-8
CCN1CCCC1CNC(=O)c1cc(COc2ccc(C)c(C)c2)on1 (centres undefined),/,/,/,3,/,/
O=C1CCCCC1Sc1nnc(Nc2ccccc2)s1 (centres undefined),3,3,7,0,8.9*,-1
